Test results: ChEMBL document CHEMBL1142188, “Fitness costs of fluoroquinolone resistance in Streptococcus pneumoniae” (2007)
In brackets after ≈: the same amount, converted by molar mass.

Tests used:
Streptococcus pneumoniae [1] = assay: Antimicrobial activity against Streptococcus pneumoniae R6 transformants with parC D83Y mutation; type: functional
Outline: (§1)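 MIC by Etest on tryptic soy agar with 5% sheep blood, incubated overnight at 35°C, or by serial dilution in Mueller-Hinton broth with 5% horse blood per CLSI protocols. Each assay was run twice. Strains were R6 or R6 transformed with QRDR alleles from levofloxacin-resistant clinical isolates, with mutations confirmed by PCR sequencing.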

Streptococcus pneumoniae [2] = assay: Antimicrobial activity against Streptococcus pneumoniae R6 transformants with gyrA S81Y mutation; type: functional; outline: as §1
Streptococcus pneumoniae [3] = assay: Antimicrobial activity against Streptococcus pneumoniae R6 transformants with gyrA S81F mutation; type: functional; outline: as §1
Streptococcus pneumoniae [4] = assay: Antimicrobial activity against Streptococcus pneumoniae R6 transformants with parC S79Y and gyrA S81F mutation; type: functional; outline: as §1
Streptococcus pneumoniae [5] = assay: Antimicrobial activity against Streptococcus pneumoniae R6 transformants with parC S79Y and gyrA E85K mutation; type: functional; outline: as §1
Streptococcus pneumoniae [6] = assay: Antimicrobial activity against Streptococcus pneumoniae R6 transformants with parC S79F and gyrA S81F mutation; type: functional; outline: as §1
Streptococcus pneumoniae [7] = assay: Antimicrobial activity against Streptococcus pneumoniae R6 transformants with parC S79F and gyrA S81Y mutation; type: functional; outline: as §1
Streptococcus pneumoniae [8] = assay: Antimicrobial activity agaisnt Streptococcus pneumoniae R6 transformants with parC S79F and gyrA E85K mutation; type: functional; outline: as §1
Streptococcus pneumoniae [9] = assay: Antimicrobial activity against Streptococcus pneumoniae R6 transformants with parC D83Y and gyrA S81F mutation; type: functional; outline: as §1
Streptococcus pneumoniae [10] = assay: Antimicrobial activity against Streptococcus pneumoniae R6 transformants with parC D83Y and gyrA S81Y mutation; type: functional; outline: as §1
Streptococcus pneumoniae [11] = assay: Antimicrobial activity against Streptococcus pneumoniae R6 transformants with parC D83Y and gyrA E85K mutation; type: functional; outline: as §1
Streptococcus pneumoniae [12] = assay: Antimicrobial activity against Streptococcus pneumoniae R6 transformants with parE D435N and gyrA S81F mutation; type: functional; outline: as §1
Streptococcus pneumoniae [13] = assay: Antimicrobial activity against Streptococcus pneumoniae R6 transformants with parE D435N and gyrA S81Y mutation; type: functional; outline: as §1
Streptococcus pneumoniae [14] = assay: Antimicrobial activity against Streptococcus pneumoniae R6 transformants with parE D435N and gyrA E85K mutation; type: functional; outline: as §1
Streptococcus pneumoniae [15] = assay: Antimicrobial activity against Streptococcus pneumoniae R6 transformants with parC S79F mutation in presence of reserpine
Streptococcus pneumoniae [16] = assay: Antimicrobial activity against Streptococcus pneumoniae R6 transformants with parC S79Y mutation in presence of reserpine
Streptococcus pneumoniae [17] = assay: Antimicrobial activity against Streptococcus pneumoniae R6 transformants with parC D83Y mutation in presence of reserpine
Streptococcus pneumoniae [18] = assay: Antimicrobial activity against Streptococcus pneumoniae R6 transformants with parE D435N mutation in presence of reserpine
Streptococcus pneumoniae [19] = assay: Antimicrobial activity against Streptococcus pneumoniae R6 transformants with gyrA S81Y mutation in presence of reserpine
Streptococcus pneumoniae [20] = assay: Antimicrobial activity against Streptococcus pneumoniae R6 transformants with gyrA S81F mutation in presence of reserpine
Streptococcus pneumoniae [21] = assay: Antimicrobial activity against Streptococcus pneumoniae R6 transformants with parC S79Y and gyrA S81F mutation in presence of reserpine
Streptococcus pneumoniae [22] = assay: Antimicrobial activity against Streptococcus pneumoniae R6 transformants with parC S79Y and gyrA E85K mutation in presence of reserpine
Streptococcus pneumoniae [23] = assay: Antimicrobial activity against Streptococcus pneumoniae R6 transformants with parC S79F and gyrA S81F mutation in presence of reserpine
Streptococcus pneumoniae [24] = assay: Antimicrobial activity against Streptococcus pneumoniae R6 transformants with parC S79F and gyrA S81Y mutation in presence of reserpine
Streptococcus pneumoniae [25] = assay: Antimicrobial activity against Streptococcus pneumoniae R6 transformants with parC S79F and gyrA E85K mutation in presence of reserpine
Streptococcus pneumoniae [26] = assay: Antimicrobial activity agaisnt Streptococcus pneumoniae R6 transformants with parC D83Y and gyrA S81F mutation in presence of reserpine
Streptococcus pneumoniae [27] = assay: Antimicrobial activity against Streptococcus pneumoniae R6 transformants with parC D83Y and gyrA S81Y mutation in presence of reserpine
Streptococcus pneumoniae [28] = assay: Antimicrobial activity against Streptococcus pneumoniae R6 transformants with parC D83Y and gyrA E85K mutation in presence of reserpine
Streptococcus pneumoniae [29] = assay: Antimicrobial activity against Streptococcus pneumoniae R6 transformants with parE D435N and gyrA S81F mutation in presence of reserpine
Streptococcus pneumoniae [30] = assay: Antimicrobial activity against Streptococcus pneumoniae R6 transformants with parE D435N and gyrA S81Y mutation in presence of reserpine
Streptococcus pneumoniae [31] = assay: Antimicrobial activity against Streptococcus pneumoniae R6 transformants with parE D435N and gyrA E85K mutation in presence of reserpine
Streptococcus pneumoniae [32] = assay: Antimicrobial activity against Streptococcus pneumoniae R6; type: functional; outline: as §1
Streptococcus pneumoniae [33] = assay: Antimicrobial activity against Streptococcus pneumoniae R6 transformants with parC S79F mutation; type: functional; outline: as §1
Streptococcus pneumoniae [34] = assay: Antimicrobial activity agaisnt Streptococcus pneumoniae R6 transformants with parC S79Y mutation; type: functional; outline: as §1
Streptococcus pneumoniae [35] = assay: Antimicrobial activity against Streptococcus pneumoniae R6 transformants with parE D435N mutation; type: functional; outline: as §1
Streptococcus pneumoniae [36] = assay: Antimicrobial activity against Streptococcus pneumoniae R6 transformants with gyrA E85K mutation; type: functional; outline: as §1

SMILES: O=C(O)c1cn(C2CC2)c2cc(N3CCNCC3)c(F)cc2c1=O [CIPROFLOXACIN]
- MIC (Streptococcus pneumoniae [1]): 3 µg/mL (≈ 9.05 µM)
- MIC (Streptococcus pneumoniae [2]): 2 µg/mL (≈ 6.04 µM)
- MIC (Streptococcus pneumoniae [3]): 1 µg/mL (≈ 3.02 µM)
- MIC (Streptococcus pneumoniae [4]): 64 µg/mL (≈ 193 µM)
- MIC (Streptococcus pneumoniae [5]): 64 µg/mL (≈ 193 µM)
- MIC (Streptococcus pneumoniae [6]): 64 µg/mL (≈ 193 µM)
- MIC (Streptococcus pneumoniae [7]): 64 µg/mL (≈ 193 µM)
- MIC (Streptococcus pneumoniae [8]): 32 µg/mL (≈ 96.6 µM)
- MIC (Streptococcus pneumoniae [9]): 32 µg/mL (≈ 96.6 µM)
- MIC (Streptococcus pneumoniae [10]): 64 µg/mL (≈ 193 µM)
- MIC (Streptococcus pneumoniae [11]): 64 µg/mL (≈ 193 µM)
- MIC (Streptococcus pneumoniae [12]): 32 µg/mL (≈ 96.6 µM)
- MIC (Streptococcus pneumoniae [13]): 64 µg/mL (≈ 193 µM)
- MIC (Streptococcus pneumoniae [14]): < 4 µg/mL
- MIC (Streptococcus pneumoniae [15]): 2 µg/mL
- MIC (Streptococcus pneumoniae [16]): 2 µg/mL
- MIC (Streptococcus pneumoniae [17]): 2 µg/mL
- MIC (Streptococcus pneumoniae [18]): 2 µg/mL
- MIC (Streptococcus pneumoniae [19]): 2 µg/mL
- MIC (Streptococcus pneumoniae [20]): 1 µg/mL
- MIC (Streptococcus pneumoniae [21]): 32 µg/mL
- MIC (Streptococcus pneumoniae [22]): 32 µg/mL
- MIC (Streptococcus pneumoniae [23]): 32 µg/mL
- MIC (Streptococcus pneumoniae [24]): 32 µg/mL
- MIC (Streptococcus pneumoniae [25]): 32 µg/mL
- MIC (Streptococcus pneumoniae [26]): 8 µg/mL
- MIC (Streptococcus pneumoniae [27]): 32 µg/mL
- MIC (Streptococcus pneumoniae [28]): 32 µg/mL
- MIC (Streptococcus pneumoniae [29]): 16 µg/mL
- MIC (Streptococcus pneumoniae [30]): 32 µg/mL
- MIC (Streptococcus pneumoniae [31]): < 4 µg/mL

SMILES: COc1c(N2CCNC(C)C2)c(F)cc2c(=O)c(C(=O)O)cn(C3CC3)c12 (centres undefined) [GATIFLOXACIN]
- MIC (Streptococcus pneumoniae [32]): 0.12 µg/mL (≈ 0.32 µM)
- MIC (Streptococcus pneumoniae [33]): 0.12 µg/mL (≈ 0.32 µM)
- MIC (Streptococcus pneumoniae [34]): 0.12 µg/mL (≈ 0.32 µM)
- MIC (Streptococcus pneumoniae [1]): 0.12 µg/mL (≈ 0.32 µM)
- MIC (Streptococcus pneumoniae [35]): 0.12 µg/mL (≈ 0.32 µM)
- MIC (Streptococcus pneumoniae [2]): 0.25 µg/mL (≈ 0.666 µM)
- MIC (Streptococcus pneumoniae [36]): 0.25 µg/mL (≈ 0.666 µM)
- MIC (Streptococcus pneumoniae [3]): 0.25 µg/mL (≈ 0.666 µM)
- MIC (Streptococcus pneumoniae [4]): ≥ 4 µg/mL
- MIC (Streptococcus pneumoniae [5]): ≥ 4 µg/mL
- MIC (Streptococcus pneumoniae [6]): ≥ 4 µg/mL
- MIC (Streptococcus pneumoniae [7]): ≥ 4 µg/mL
- MIC (Streptococcus pneumoniae [8]): ≥ 4 µg/mL
- MIC (Streptococcus pneumoniae [9]): 4 µg/mL (≈ 10.7 µM)
- MIC (Streptococcus pneumoniae [10]): ≥ 4 µg/mL
- MIC (Streptococcus pneumoniae [11]): 2 µg/mL (≈ 5.33 µM)
- MIC (Streptococcus pneumoniae [12]): 2 µg/mL (≈ 5.33 µM)
- MIC (Streptococcus pneumoniae [13]): ≥ 4 µg/mL
- MIC (Streptococcus pneumoniae [14]): 0.25 µg/mL (≈ 0.666 µM)

SMILES: CO/N=C1\CN(c2nc3c(cc2F)c(=O)c(C(=O)O)cn3C2CC2)CC1CN (centres undefined) [GEMIFLOXACIN]
- MIC (Streptococcus pneumoniae [32]): 0.03 µg/mL (≈ 0.077 µM)
- MIC (Streptococcus pneumoniae [33]): 0.06 µg/mL (≈ 0.154 µM)
- MIC (Streptococcus pneumoniae [34]): 0.06 µg/mL (≈ 0.154 µM)
- MIC (Streptococcus pneumoniae [1]): 0.06 µg/mL (≈ 0.154 µM)
- MIC (Streptococcus pneumoniae [35]): 0.06 µg/mL (≈ 0.154 µM)
- MIC (Streptococcus pneumoniae [2]): 0.12 µg/mL (≈ 0.308 µM)
- MIC (Streptococcus pneumoniae [36]): 0.06 µg/mL (≈ 0.154 µM)
- MIC (Streptococcus pneumoniae [3]): 0.12 µg/mL (≈ 0.308 µM)
- MIC (Streptococcus pneumoniae [4]): 1 µg/mL (≈ 2.57 µM)
- MIC (Streptococcus pneumoniae [5]): 1 µg/mL (≈ 2.57 µM)
- MIC (Streptococcus pneumoniae [6]): 0.5 µg/mL (≈ 1.28 µM)
- MIC (Streptococcus pneumoniae [7]): 0.5 µg/mL (≈ 1.28 µM)
- MIC (Streptococcus pneumoniae [8]): 1 µg/mL (≈ 2.57 µM)
- MIC (Streptococcus pneumoniae [9]): 0.12 µg/mL (≈ 0.308 µM)
- MIC (Streptococcus pneumoniae [10]): 0.25 µg/mL (≈ 0.642 µM)
- MIC (Streptococcus pneumoniae [11]): 0.5 µg/mL (≈ 1.28 µM)
- MIC (Streptococcus pneumoniae [12]): 0.25 µg/mL (≈ 0.642 µM)
- MIC (Streptococcus pneumoniae [13]): 0.25 µg/mL (≈ 0.642 µM)
- MIC (Streptococcus pneumoniae [14]): < 0.06 µg/mL

SMILES: C[C@H]1COc2c(N3CCN(C)CC3)c(F)cc3c(=O)c(C(=O)O)cn1c23.C[C@H]1COc2c(N3CCN(C)CC3)c(F)cc3c(=O)c(C(=O)O)cn1c23.O [LEVOFLOXACIN]
- MIC (Streptococcus pneumoniae [2]): 3 µg/mL
- MIC (Streptococcus pneumoniae [4]): > 32 µg/mL
- MIC (Streptococcus pneumoniae [5]): > 32 µg/mL
- MIC (Streptococcus pneumoniae [6]): > 32 µg/mL
- MIC (Streptococcus pneumoniae [7]): > 32 µg/mL
- MIC (Streptococcus pneumoniae [8]): > 32 µg/mL
- MIC (Streptococcus pneumoniae [9]): > 32 µg/mL
- MIC (Streptococcus pneumoniae [10]): > 32 µg/mL
- MIC (Streptococcus pneumoniae [11]): > 32 µg/mL
- MIC (Streptococcus pneumoniae [12]): > 32 µg/mL
- MIC (Streptococcus pneumoniae [13]): > 32 µg/mL

SMILES: COc1c(N2C[C@@H]3CCCN[C@@H]3C2)c(F)cc2c(=O)c(C(=O)O)cn(C3CC3)c12 [MOXIFLOXACIN]
- MIC (Streptococcus pneumoniae [2]): > 0.5 µg/mL
- MIC (Streptococcus pneumoniae [36]): 0.25 µg/mL (≈ 0.623 µM)
- MIC (Streptococcus pneumoniae [3]): 0.5 µg/mL (≈ 1.25 µM)
- MIC (Streptococcus pneumoniae [4]): 8 µg/mL (≈ 19.9 µM)
- MIC (Streptococcus pneumoniae [5]): 8 µg/mL (≈ 19.9 µM)
- MIC (Streptococcus pneumoniae [6]): 8 µg/mL (≈ 19.9 µM)
- MIC (Streptococcus pneumoniae [7]): 4 µg/mL (≈ 9.96 µM)
- MIC (Streptococcus pneumoniae [8]): 8 µg/mL (≈ 19.9 µM)
- MIC (Streptococcus pneumoniae [9]): 4 µg/mL (≈ 9.96 µM)
- MIC (Streptococcus pneumoniae [10]): 4 µg/mL (≈ 9.96 µM)
- MIC (Streptococcus pneumoniae [11]): 4 µg/mL (≈ 9.96 µM)
- MIC (Streptococcus pneumoniae [12]): 4 µg/mL (≈ 9.96 µM)
- MIC (Streptococcus pneumoniae [13]): 4 µg/mL (≈ 9.96 µM)
- MIC (Streptococcus pneumoniae [14]): 0.5 µg/mL (≈ 1.25 µM)
